Source: ChEMBL document CHEMBL1649578, “Biofilm formation and effect of caspofungin on biofilm structure of Candida species bloodstream isolates” (2009)
≈ marks a conversion by molar mass, not a printed value. Calls of active or inactive are those of the source. The rule behind the calls is not given here.

Key:
[1] = tested on: Candida tropicalis; experiment: Antifungal activity against Candida tropicalis isolate CT8 biofilm assessed as viable fungal count per cm2 of silicone disk at 1 ug/ml after 48 hrs […]; assay type: functional
Outline: (§1)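 Biofilms grown on serum-preconditioned silicone disks in RPMI 1640 for 24 h, PBS-washed, then exposed 48 h at 35°C on a rocker to caspofungin doubling dilutions spanning 0.25–128 μg/ml. Disks washed and sonicated/vortexed in PBS to release cells. Suspensions diluted in Butterfield buffer and plated on Sabouraud dextrose agar. Viable counts from three disks averaged as CFU/cm2.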

[2] = tested on: Candida albicans; experiment: Ratio of SMIC for Candida albicans isolate CA4 biofilm to MIC for Candida albicans isolate CA4 planktonic cells; assay type: functional
[3] = tested on: Candida tropicalis; experiment: Ratio of SMIC for Candida tropicalis isolate CT8 biofilm to MIC for Candida tropicalis isolate CT8 planktonic cells; assay type: functional
[4] = tested on: Candida tropicalis; experiment: Antifungal activity against Candida tropicalis isolate CT8 planktonic cells after 48 hrs by broth microdilution method; assay type: functional; conditions: isolate CT8, 48 h
Outline: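 CLSI broth microdilution in RPMI 1640; isolate plated on Sabouraud dextrose agar 24 h at 37°C. Drug stock in sterile saline diluted in RPMI, 16 to 0.0625 μg/ml tested. MIC read at 48 h as lowest concentration giving significant turbidity reduction versus control well.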

[5] = tested on: Candida albicans; experiment: Antifungal activity against Candida albicans isolate CA4 biofilm assessed as viable fungal count per cm2 of silicone disk at 32 ug/ml after 48 hrs […]; assay type: functional; outline: as §1
[6] = tested on: Candida tropicalis; experiment: Antifungal activity against Candida tropicalis isolate CT8 biofilm assessed as appearance of collapsed cell wall at 1 ug/ml after 48 hrs by scanning electron microscopy; assay type: functional, organism-based
Outline: (§2)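 Silicone disks preconditioned 24 h at 37°C in heat-inactivated human serum, seeded with 1 × 10^6 CFU/ml in MOPS-buffered RPMI 1640 (pH 7.0), 1.5 h attachment at 37°C with shaking, then grown 24 h. Washed biofilms exposed to 1.0, 16 or 128 μg/ml caspofungin in RPMI 1640, 48 h at 35°C on a rocker. Untreated controls in RPMI only. Fixed in 5% glutaraldehyde/cacodylate (pH 6.2), ethanol-dehydrated, HMDS air-dried, examined by SEM. Run in triplicate.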

[7] = tested on: Candida albicans; experiment: Antifungal activity against Candida albicans isolate CA4 biofilm assessed as assessed as appearance of increased number of small blastospore at 128 ug/ml after 48 hrs by scanning electron microscopy; assay type: functional, organism-based; outline: as §2
[8] = tested on: Candida albicans; experiment: Antifungal activity against Candida albicans isolate CA4 biofilm assessed as viable fungal count per cm2 of silicone disk at 0.5 ug/ml after 48 hrs […]; assay type: functional; outline: as §1
[9] = tested on: Candida albicans; experiment: Antifungal activity against Candida albicans isolate CA4 biofilm assessed as viable fungal count per cm2 of silicone disk at 16 ug/ml after 48 hrs […]; assay type: functional; outline: as §1
[10] = tested on: Candida tropicalis; experiment: Antifungal activity against Candida tropicalis isolate CT8 biofilm assessed as viable fungal count per cm2 of silicone disk at 4 ug/ml after 48 hrs […]; assay type: functional; outline: as §1
[11] = tested on: Candida tropicalis; experiment: Antifungal activity against Candida tropicalis isolate CT8 biofilm assessed as change in cellular morphology at 128 ug/ml after 48 hrs by scanning electron microscopy; assay type: functional, organism-based; outline: as §2
[12] = tested on: Candida parapsilosis; experiment: Antifungal activity against Candida parapsilosis isolate CP1 biofilm assessed as viable fungal count per cm2 of silicone disk at 128 ug/ml after 48 hrs […]; assay type: functional; outline: as §1
[13] = tested on: Candida parapsilosis; experiment: Antifungal activity against Candida parapsilosis isolate CP1 biofilm assessed as viable fungal count per cm2 of silicone disk at 8 ug/ml after 48 hrs […]; assay type: functional; outline: as §1
[14] = tested on: Candida tropicalis; experiment: Antifungal activity against Candida tropicalis isolate CT8 biofilm assessed as viable fungal count per cm2 of silicone disk at 128 ug/ml after 48 hrs […]; assay type: functional; outline: as §1
[15] = tested on: Candida tropicalis; experiment: Antifungal activity against Candida tropicalis isolate CT8 biofilm assessed as viable fungal count per cm2 of silicone disk at 2 ug/ml after 48 hrs […]; assay type: functional; outline: as §1
[16] = tested on: Candida parapsilosis; experiment: Antifungal activity against Candida parapsilosis isolate CP1 biofilm assessed as viable fungal count per cm2 of silicone disk at 16 ug/ml after 48 hrs […]; assay type: functional; outline: as §1
[17] = tested on: Candida tropicalis; experiment: Antifungal activity against Candida tropicalis isolate CT8 biofilm assessed as viable fungal count per cm2 of silicone disk at 0.25 ug/ml after 48 hrs […]; assay type: functional; outline: as §1
[18] = tested on: Candida albicans; experiment: Antifungal activity against Candida albicans isolate CA4 biofilm assessed as viable fungal count per cm2 of silicone disk at 2 ug/ml after 48 hrs […]; assay type: functional; outline: as §1
[19] = tested on: Candida tropicalis; experiment: Antifungal activity against Candida tropicalis isolate CT8 biofilm assessed as viable fungal count per cm2 of silicone disk at 32 ug/ml after 48 hrs […]; assay type: functional; outline: as §1
[20] = tested on: Candida albicans; experiment: Antifungal activity against Candida albicans isolate CA4 biofilm assessed as viable fungal count per cm2 of silicone disk at 1 ug/ml after 48 hrs […]; assay type: functional; outline: as §1
[21] = tested on: Candida parapsilosis; experiment: Antifungal activity against Candida parapsilosis isolate CP1 biofilm assessed as viable fungal count per cm2 of silicone disk at 4 ug/ml after 48 hrs […]; assay type: functional; outline: as §1
[22] = tested on: Candida tropicalis; experiment: Antifungal activity against Candida tropicalis isolate CT8 biofilm assessed as viable fungal count per cm2 of silicone disk at 0.5 ug/ml after 48 hrs […]; assay type: functional; outline: as §1
[23] = tested on: Candida tropicalis; experiment: Antifungal activity against Candida tropicalis isolate CT8 biofilm after 48 hrs by XTT assay; assay type: functional; conditions: isolate CT8, 48 h
Outline: (§3)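 Biofilms of clinical bloodstream isolates grown 24 h in RPMI 1640 (MOPS, pH 7.0) on human-serum-preconditioned silicone disks, after 1.5 h attachment at 37°C from 1 × 10^6 CFU/ml. Washed disks exposed 48 h at 35°C on rocker to 10 doubling dilutions, 0.25–128 μg/ml. XTT-menadione reduction 2 h at 37°C, A490; concentration giving 50% reduction of metabolic activity vs drug-free control; triplicate.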

[24] = tested on: Candida parapsilosis; experiment: Antifungal activity against Candida parapsilosis isolate CP1 biofilm assessed as viable fungal count per cm2 of silicone disk at 0.25 ug/ml after 48 hrs […]; assay type: functional; outline: as §1
[25] = tested on: Candida parapsilosis; experiment: Antifungal activity against Candida parapsilosis isolate CP1 biofilm assessed as change in cellular morphology at 1 ug/ml after 48 hrs by scanning electron microscopy; assay type: functional, organism-based; outline: as §2
[26] = tested on: Candida albicans; experiment: Antifungal activity against Candida albicans isolate CA4 biofilm assessed as viable fungal count per cm2 of silicone disk at 4 ug/ml after 48 hrs […]; assay type: functional; outline: as §1
[27] = tested on: Candida parapsilosis; experiment: Antifungal activity against Candida parapsilosis isolate CP1 biofilm assessed as change in cellular morphology at 16 ug/ml after 48 hrs by scanning electron microscopy; assay type: functional, organism-based; outline: as §2
[28] = tested on: Candida parapsilosis; experiment: Antifungal activity against Candida parapsilosis isolate CP1 biofilm assessed as viable fungal count per cm2 of silicone disk at 1 ug/ml after 48 hrs […]; assay type: functional; outline: as §1
[29] = tested on: Candida tropicalis; experiment: Antifungal activity against Candida tropicalis isolate CT8 biofilm assessed as viable fungal count per cm2 of silicone disk at 8 ug/ml after 48 hrs […]; assay type: functional; outline: as §1
[30] = tested on: Candida albicans; experiment: Antifungal activity against Candida albicans isolate CA4 biofilm assessed as appearance of collapsed blastospore at 1 ug/ml after 48 hrs by scanning electron microscopy; assay type: functional, organism-based; outline: as §2
[31] = tested on: Candida albicans; experiment: Antifungal activity against Candida albicans isolate CA4 biofilm assessed as viable fungal count per cm2 of silicone disk at 128 ug/ml after 48 hrs […]; assay type: functional; outline: as §1
[32] = tested on: Candida parapsilosis; experiment: Antifungal activity against Candida parapsilosis isolate CP1 biofilm assessed as viable fungal count per cm2 of silicone disk at 0.5 ug/ml after 48 hrs […]; assay type: functional; outline: as §1
[33] = tested on: Candida parapsilosis; experiment: Antifungal activity against Candida parapsilosis isolate CP1 biofilm after 48 hrs by XTT assay; assay type: functional; conditions: Lodderomyces parapsilosis, isolate CP1, 48 h
Outline: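 Biofilms on serum-preconditioned silicone disks in MOPS-buffered RPMI 1640 (pH 7.0), grown 24 h, PBS-washed, then challenged 48 h at 35°C on a rocker with ten doubling caspofungin dilutions, 0.25–128 μg/ml. Metabolic activity read by XTT-menadione reduction, 2 h at 37°C, A490. SMIC taken as the concentration giving 50% reduction in metabolic activity versus drug-free control. Triplicate.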

[34] = tested on: Candida albicans; experiment: Antifungal activity against Candida albicans isolate CA4 biofilm assessed as viable fungal count per cm2 of silicone disk at 8 ug/ml after 48 hrs […]; assay type: functional; outline: as §1
[35] = tested on: Candida parapsilosis; experiment: Antifungal activity against Candida parapsilosis isolate CP1 biofilm assessed as viable fungal count per cm2 of silicone disk at 64 ug/ml after 48 hrs […]; assay type: functional; outline: as §1
[36] = tested on: Candida parapsilosis; experiment: Ratio of SMIC for Candida parapsilosis isolate CP1 biofilm to MIC for Candida parapsilosis isolate CP1 planktonic cells; assay type: functional
[37] = tested on: Candida albicans; experiment: Antifungal activity against Candida albicans isolate CA4 biofilm after 48 hrs by XTT assay; assay type: functional; conditions: isolate CA4, 48 h; outline: as §3
[38] = tested on: Candida albicans; experiment: Antifungal activity against Candida albicans isolate CA4 planktonic cells after 48 hrs by broth microdilution method; assay type: functional; conditions: isolate CA4, 48 h
Outline: (§4)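 Isolates grown on Sabouraud dextrose agar 24 h at 37°C. MIC is the lowest concentration giving a significant turbidity reduction versus control at 48 h.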

[39] = tested on: Candida parapsilosis; experiment: Antifungal activity against Candida parapsilosis isolate CP1 biofilm assessed as viable fungal count per cm2 of silicone disk at 32 ug/ml after 48 hrs […]; assay type: functional; outline: as §1
[40] = tested on: Candida albicans; experiment: Antifungal activity against Candida albicans isolate CA4 biofilm assessed as viable fungal count per cm2 of silicone disk at 0.25 ug/ml after 48 hrs […]; assay type: functional; outline: as §1
[41] = tested on: Candida albicans; experiment: Antifungal activity against Candida albicans isolate CA4 biofilm assessed as appearance of collapsed blastospore at 16 ug/ml after 48 hrs by scanning electron microscopy; assay type: functional, organism-based; outline: as §2
[42] = tested on: Candida parapsilosis; experiment: Antifungal activity against Candida parapsilosis isolate CP1 planktonic cells after 48 hrs by broth microdilution method; assay type: functional; conditions: Lodderomyces parapsilosis, isolate CP1, 48 h; outline: as §4
[43] = tested on: Candida tropicalis; experiment: Antifungal activity against Candida tropicalis isolate CT8 biofilm assessed as viable fungal count per cm2 of silicone disk at 64 ug/ml after 48 hrs […]; assay type: functional; outline: as §1
[44] = tested on: Candida albicans; experiment: Antifungal activity against Candida albicans isolate CA4 biofilm assessed as assessed as decrease in preformed fungal biofilm formation at 128 ug/ml after 48 hrs by scanning electron microscopy; assay type: functional, organism-based; outline: as §2
[45] = tested on: Candida parapsilosis; experiment: Antifungal activity against Candida parapsilosis isolate CP1 biofilm assessed as viable fungal count per cm2 of silicone disk at 2 ug/ml after 48 hrs […]; assay type: functional; outline: as §1
[46] = tested on: Candida tropicalis; experiment: Antifungal activity against Candida tropicalis isolate CT8 biofilm assessed as viable fungal count per cm2 of silicone disk at 16 ug/ml after 48 hrs […]; assay type: functional; outline: as §1
[47] = tested on: Candida tropicalis; experiment: Antifungal activity against Candida tropicalis isolate CT8 biofilm assessed as change in cellular morphology at 16 ug/ml after 48 hrs by scanning electron microscopy; assay type: functional, organism-based; outline: as §2
[48] = tested on: Candida albicans; experiment: Antifungal activity against Candida albicans isolate CA4 biofilm assessed as viable fungal count per cm2 of silicone disk at 64 ug/ml after 48 hrs […]; assay type: functional; outline: as §1

CC[C@H](C)C[C@H](C)CCCCCCCCC(=O)N[C@H]1C[C@@H](O)[C@@H](NCCN)NC(=O)[C@@H]2[C@@H](O)CCN2C(=O)[C@H]([C@H](O)CCN)NC(=O)[C@H]([C@H](O)[C@@H](O)c2ccc(O)cc2)NC(=O)[C@@H]2C[C@@H](O)CN2C(=O)[C@H]([C@@H](C)O)NC1=O [CASPOFUNGIN]
log10cfu [1]: 5.7
Ratio [2]: 2
Ratio [3]: 16
MIC [4]: 0.0625 µg/mL (≈ 0.0572 µM)
log10cfu [5]: 5.6
Activity [6]: Active
Activity [7]: Active
log10cfu [8]: 3.4
log10cfu [9]: 6.2
log10cfu [10]: 5.7
Activity [11]: inactive
log10cfu [12]: 2.7
log10cfu [13]: 5.2
log10cfu [14]: 3.3
log10cfu [15]: 5.9
log10cfu [16]: 4.5
log10cfu [17]: 6.4
log10cfu [18]: 4.7
log10cfu [19]: 5.4
log10cfu [20]: 3.3
log10cfu [21]: 5.1
log10cfu [22]: 6.2
MIC [23]: 0.25 µg/mL (≈ 0.229 µM)
log10cfu [24]: 0
Activity [25]: inactive
log10cfu [26]: 5.3
Activity [27]: Active
log10cfu [28]: 0
log10cfu [29]: 5.7
Activity [30]: Active
log10cfu [31]: 3.5
log10cfu [32]: 0
MIC [33]: 4 µg/mL (≈ 3.66 µM)
log10cfu [34]: 5.6
log10cfu [35]: 3.6
Ratio [36]: 2
MIC [37]: 0.5 µg/mL (≈ 0.457 µM)
MIC [38]: 0.0625 µg/mL (≈ 0.0572 µM)
log10cfu [39]: 4.2
log10cfu [40]: 4.4
Activity [41]: Active
MIC [42]: 0.25 µg/mL (≈ 0.229 µM)
log10cfu [43]: 5
Activity [44]: Active
log10cfu [45]: 0
log10cfu [46]: 5.7
Activity [47]: Active
log10cfu [48]: 4.6
